Laboratory results: publication PMC6598221 (Saudi Pharmaceutical Journal : SPJ, 2019)

Biological target: trypsin from porcine pancreas (Sus scrofa, UniProt P00761)
Assay: trypsin inhibition assay
Type: biochemical
In short: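 Porcine pancreatic trypsin. Test compound stock diluted twofold in 50 mM Tris buffer (20 mM CaCl2, pH 8.2). Trypsin and BAPNA added at final 40 and 160 µg/mL, incubated at 37 °C for 12 min, stopped with 30% acetic acid, A410 read. IC50 derived from % inhibition. Caffeic and tannic acids were reference inhibitors. Means ± standard errors; one-way ANOVA with Tukey's test, p < 0.05.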

Chain of trypsin from porcine pancreas (P00761 9-231): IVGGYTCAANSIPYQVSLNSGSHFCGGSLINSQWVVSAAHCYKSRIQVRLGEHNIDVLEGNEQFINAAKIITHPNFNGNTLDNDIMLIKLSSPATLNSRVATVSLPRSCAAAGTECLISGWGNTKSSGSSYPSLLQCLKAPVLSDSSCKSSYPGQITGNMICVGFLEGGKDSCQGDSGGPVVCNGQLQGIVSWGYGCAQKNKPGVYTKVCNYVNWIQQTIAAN

Row | Compound | IC50 [mM] | IC50 trypsin inhibition [µg/mL]
1 | O=C(O)/C=C/c1ccc(O)c(O)c1 [caffeic acid] | 40.6 | 
2 | tannic acid |  | 75.66
